High-throughput results from PubChem BioAssay.
Only some compounds are listed: those with a hit (about 4.3% of all), similar ones and a draw of the others.
Rtt109 Vps75: C. albicans Rtt109 histone acetyltransferase inhibition | purified Rtt109/Vps75, ThioGlo CoA-SH fluorescence, 4 h | inhibition, % at 34.9 µM | hit rate 0.16% among 330,000;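 active = inhibition of at least 50% in every replicate; inconclusive = best replicate reaches 50% inhibition but some replicates fall short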
Target sequence (Q5AAJ8 whole entry, looked up): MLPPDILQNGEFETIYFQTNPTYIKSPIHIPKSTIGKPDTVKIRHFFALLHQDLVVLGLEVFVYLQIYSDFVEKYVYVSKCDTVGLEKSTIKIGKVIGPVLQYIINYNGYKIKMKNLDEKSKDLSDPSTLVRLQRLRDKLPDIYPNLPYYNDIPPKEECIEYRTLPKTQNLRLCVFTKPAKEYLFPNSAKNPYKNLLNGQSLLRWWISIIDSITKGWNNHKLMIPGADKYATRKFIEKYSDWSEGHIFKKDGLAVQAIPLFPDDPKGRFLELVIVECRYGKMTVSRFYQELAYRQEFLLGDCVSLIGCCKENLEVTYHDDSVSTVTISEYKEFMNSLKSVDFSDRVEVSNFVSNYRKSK
ALR inh: inhibitors of human sulfhydryl oxidase ALR. inhibition, % (test concentration not listed). purified ALR, DTT oxidation, H2O2 HRP-luminol luminescence. P55789. hit rate 3.8% among 290,000;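 active = mean replicate inhibition above about 79%, with every replicate also reaching it, limit read from the data; inconclusive = only one of the two criteria met; inactive = mean below limit and not every replicate reaching it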
Target sequence (P55789 whole entry, looked up): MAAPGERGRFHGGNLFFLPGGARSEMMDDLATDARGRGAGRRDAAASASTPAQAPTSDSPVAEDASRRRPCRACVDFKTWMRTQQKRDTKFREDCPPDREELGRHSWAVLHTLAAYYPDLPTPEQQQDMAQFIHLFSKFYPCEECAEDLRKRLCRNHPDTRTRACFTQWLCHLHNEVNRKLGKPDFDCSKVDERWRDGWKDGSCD
Dyrk1A ADPGlo: blocks rat Dyrk1A kinase activity; inhibition, % at 12.5 µM; ADP-Glo luminescence, NFATc1 peptide; hit rate 0.43% among 310,000; in the data active = inhibition above about 50%
CAL PDZ FP-1: CAL PDZ (human) peptide binding inhibition. Q9HD26. purified CAL PDZ, TMR-peptide fluorescence polarization, 1 h. inhibition, % at 24.9 µM. hit rate 0.92% among 300,000. AID 602252;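 active = mean inhibition of at least 30% with at least half of replicates also reaching 30%; inconclusive = no clear call, values can overlap the other calls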
CAL PDZ FP-2: inhibitors of human CAL PDZ peptide binding; Q9HD26; purified CAL PDZ, TMR-peptide fluorescence polarization, 1 h; inhibition, % at 20 µM; hit rate 0.02% among 330,000;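 active = highest replicate inhibition of at least 40%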
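Material: tagged CAL PDZ protein CerCALP, purified; buffer or medium: sodium phosphate/NaCl buffer pH 7.4 with TCEP, IgG, Thesit; also added: fluorescent TMR peptide probe; schedule: 1 h incubation at room temperature before polarization reading; technique: fluorescence polarization from S- and P-plane intensities, G-factor corrected; control set: unlabelled peptide and DMSO controls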
A number is an active result; n = inactive; u = inconclusive; x = no result shown.

SMILES	Rtt109 Vps75	ALR inh	Dyrk1A ADPGlo	CAL PDZ FP-1	CAL PDZ FP-2
Fc1ccc(SCCc2ccncc2)cc1	n	n	n	n	n
COc1ccc(/C=N/Nc2nc(N3CCCC3)nc(N3CCCC3)n2)cc1	n	n	n	n	n
O=C1CS/C(=N/N=C/c2ccccc2)N1c1ccc(O)cc1	n	n	n	79.4	x
Cc1c(C(=O)NC2=NCCS2)oc2ccccc12	n	97	n	n	n
COc1ccc(/C=N/c2oc(-c3ccccc3)cc2C#N)cc1	n	97.5	n	n	n
O=C1CS/C(=N\N=C\c2ccco2)N1c1ccccc1	n	x	n	n	n
CCOC(=O)C1CCN(C(=O)CCc2nnc3ccc(N4CCC(C)CC4)nn23)CC1	n	n	n	n	n
Cc1ccccc1C(=O)NC(CC(C)C)C(=O)N1CCN(c2ccccc2)CC1 (stereo not drawn)	n	n	n	34.5	n
COc1ccccc1/C=C1\SC(=S)N(NS(=O)(=O)c2ccc(C)cc2)C1=O	n	97	n	n	n
CCOC(=O)/C=C/C(=O)Nc1ccc(S(=O)(=O)Nc2nccs2)cc1	n	n	n	n	n
CC(=O)NCCNC(=O)c1oc2ccccc2c1CSc1ncn[nH]1	n	n	x	71.9	n
Cn1nc([N+](=O)[O-])c(C(C#N)c2nc3ccccc3n2C)c(Cl)c1=O (stereo not drawn)	n	99.6	n	n	n
O=C(NC1CCCCC1)N1CCN(c2ccc(Cl)cc2)CC1	n	99.0	x	n	n
O=C(/C=C/c1ccc(O)c(O)c1)c1ccccc1O	n	100	n	n	n
CC(C)n1c(=S)[nH]c2c1c(=O)[nH]c(=O)n2C	n	n	n	43	n
O=[N+]([O-])c1ccc(Cl)c(/C=N/n2c(-c3ccncc3)n[nH]c2=S)c1	n	n	x	n	n
O=C(O)CC12C[C@H]3C[C@@H](C1)CC(n1ncc(N4CCN(c5ccccc5)CC4)c(Cl)c1=O)(C3)C2	n	98	n	n	n
O=C(NNc1c2ccccc2nc2ccccc12)c1cccc(O)c1	n	99	n	n	n
Cc1cc(C)c2c(=O)n(CC(=O)Nc3ccc(Cl)cc3)sc2n1	x	n	n	n	n
O=C(NC(=S)NCc1nc2ccccc2[nH]1)c1ccc(F)cc1	n	76	x	n	n
COc1cccc(-c2noc(CCC(=O)NC3CCCC3)n2)c1	n	n	n	n	n
O=C(O)c1cc(S(=O)(=O)N2CCN(C(c3ccccc3)c3ccccc3)CC2)ccc1Cl	n	87	n	n	x
Brc1ccc(C=Nc2ccc3c(c2)OCCOCCOCCO3)s1	n	89.1	n	x	n
CC1CCN(S(=O)(=O)c2nnc(NC(=O)c3cccc(Cl)c3)s2)CC1	n	n	n	n	n
COC(=O)c1ccc2c(c1)SC1=C(CCCC1=O)N2	n	n	n	n	n
SMILES	Rtt109 Vps75	ALR inh	Dyrk1A ADPGlo	CAL PDZ FP-1	CAL PDZ FP-2
O=c1oc2cc(Br)ccc2n1CSC1=NCCS1	n	99	n	n	n
CCN(CC)CCCn1c2c(c(SCC(=O)Nc3ccc4c(c3)OCO4)nc1=O)CCC2	n	95.9	n	n	n
N#CC1=C(S)N(c2ccccc2)C(c2ccc(-c3cccc(Cl)c3)o2)NC1=O (stereo not drawn)	99	n	n	n	n
O=C(O)c1cccc(NC(=S)NC(=O)c2cccc(OCc3ccccc3)c2)c1	n	98.5	x	n	n
CN(C)C(=O)CCc1ccc2c3c([nH]c2c1)[C@]1(C)[C@@H](C(=O)N2CCOCC2)C[C@H](CC(=O)NCCC2=CCCCC2)C(=O)N1CC3	n	x	n	n	n
O=C(NNc1ccccn1)C(=O)NNS(=O)(=O)c1ccc(F)cc1	n	99	n	n	n
Cc1nc2ccccn2c1C(=O)/C=C/c1cccc([N+](=O)[O-])c1	n	n	n	n	n
COC(=O)c1ccc(NS(=O)(=O)c2ccccc2)o1	x	n	n	n	n
CCCCCCN1C=CC=C/C1=C/C=C(C#N)C#N	n	86.8	n	n	n
Cc1cccn2c(CN[C@H]3CCCCNC3=O)c(C(=O)N3CCOCC3)nc12	n	n	n	n	n
COC(CN(C(=O)CCl)C(C(=O)NC1CCCCC1)c1ccc(Cl)cc1)OC (stereo not drawn)	n	n	n	n	n
CN(Cc1ccc(OC(F)F)cc1)C(=O)c1ccc2c(=O)n3c(nc2c1)CCC3	n	n	n	n	n
COc1ccc(/C=C/C(=O)N2CCN(c3ccccn3)CC2)cc1OC	n	n	n	n	n
O=C(CCN1CCOCC1)c1ccc(Cl)cc1	n	96	x	n	n
NS(=O)(=O)c1ccc(NC(=O)c2cccc(Cl)c2)cc1	n	n	x	39.3	n
O=C(CNCc1cccs1)Nc1ccc(N2CCCCCC2)cc1	n	99	x	n	n
CCCc1cnc(N2CCN(C(=O)c3ccc(OC)cc3)CC2)nc1	n	n	n	n	n
CC(=O)Nc1ccc(C(=O)NNS(=O)(=O)c2ccc(C)cc2)cc1	n	n	n	n	n
COc1ccc(CN2CCNC(=O)C2CC(=O)NCc2cc(C)n(C)n2)c(F)c1 (stereo not drawn)	n	n	n	n	n
CC(c1ccccc1)n1c(Cn2ncc3ccccc3c2=O)n[nH]c1=S (stereo not drawn)	n	n	n	n	n
Cc1cccc(C(=O)Nc2ccc(C(=O)/C=C/c3cccnc3)cc2)c1	n	x	n	n	n
Nc1ccccc1C(O)(Cc1ccccc1)c1ccccc1 (stereo not drawn)	n	99	n	n	n
CC(C)CCN1C(=O)c2ccc(C(=O)NCc3ccccn3)cc2C1=O	n	n	n	n	n
CC(C)CN(CCNC(=O)CC1Oc2ccccc2NC1=O)CC(C)C (stereo not drawn)	n	u	n	x	n
CCOC(=O)c1c(C)[nH]c(C(=O)OCC(=O)Nc2sccc2C(N)=O)c1C	n	n	n	n	n
SMILES	Rtt109 Vps75	ALR inh	Dyrk1A ADPGlo	CAL PDZ FP-1	CAL PDZ FP-2
CNC(=S)NNC(=O)c1cccc(N(C)C)c1	n	n	n	n	n
CCc1nnc(SCC(=O)Nc2ccccc2Cl)nc1CC	n	98.1	n	n	n
O/N=C(\Cc1cscn1)c1ccc(O)cc1O	n	82.1	n	n	n
CC1Oc2ccccc2C=C1/C=N/Nc1ccc(C(=O)O)cc1 (stereo not drawn)	n	92	n	n	n
C/C(=N\NC(=O)C1(C)CC1(Br)Br)c1ccc(NC(=O)c2ccc(C)o2)cc1 (stereo not drawn)	n	n	n	n	n
CC(=O)c1cccc(NC(=O)COC(=O)c2cccs2)c1	n	n	n	n	n
O=S(=O)(Nc1ccc(N2CCCCC2)cc1)c1ccc(F)cc1	x	98.5	x	x	x
CC(C)CN1C(=O)NC(NS(=O)(=O)c2ccc(N)cc2)(C(F)(F)F)C1=O (stereo not drawn)	n	99	n	n	n
CCN1CC(c2ccccc2)C(c2ccc(Cl)cc2)=N1 (stereo not drawn)	n	95	n	n	n
Cc1nn(CC(=O)Nc2cccc(S(N)(=O)=O)c2)c(C)c1[N+](=O)[O-]	n	x	n	n	n
